Data on one molecule can be found in ChEMBL document CHEMBL5046294, “Rational Design, Chemical Syntheses, and Biological Evaluations of Peripherally Selective Mu Opioid Receptor Ligands as Potential Opioid Induced Constipation Treatment” (J Med Chem, 2022).

Format in all cases: functional
The test system of assay [1] is Mus musculus. The experiment in a line: Gastroprokinetic activity in Swiss Webster mouse assessed as stimulation of gastrointestinal motility by measuring time required to defecation of red fecal pellet at 10 mg/kg, po incubated for 20 mins by carmine red dye assay. In short, it runs like this: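 Male Swiss Webster mice (5–8 weeks, 25–35 g), singly caged, 5–6 per group. Compound or vehicle was given by oral gavage 5 min before s.c. morphine (10 or 5 mg/kg) or vehicle. Oral vehicle was also given to naïve and morphine groups. 20 min after morphine, mice received 0.2 mL of 6% carmine red in 0.5% CMC p.o. (time 0). Time to the first red pellet was recorded, with a 6 h cut-off. One-way ANOVA with Dunnett test.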

Assay [2] relates to Mus musculus. The experiment in a line: Gastroprokinetic activity in Swiss Webster mouse assessed as stimulation of gastrointestinal motility by measuring time required to defecation of red fecal pellet at 10 mg/kg, sc incubated for 20 mins by carmine red dye assay. The gist of the method: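 Male Swiss Webster mice (5–8 weeks, 25–35 g), singly caged, 5–6 per group. Compound or vehicle was given s.c. 5 min before morphine 10 mg/kg (or vehicle). 20 min after morphine, mice received 0.2 mL of 6% carmine red dye in 0.5% carboxymethyl cellulose orally, set as time 0. Latency to the first red fecal pellet was measured, with a 6 h cut-off. One-way ANOVA followed by Dunnett test.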

For assay [3], the system named is Mus musculus. The experiment in a line: Gastroprokinetic activity in Swiss Webster mouse assessed as stimulation of gastrointestinal motility by measuring time required to defecation of red fecal pellet at 5 mg/kg, po incubated for 20 mins by carmine red dye assay. In short, it runs like this: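 Male Swiss Webster mice, 5–6 per group, housed singly. Compound or vehicle given s.c. or by oral gavage 5 min before morphine (10 or 5 mg/kg) or vehicle. 20 min after morphine, 0.2 mL of 6% carmine red in 0.5% CMC given orally (time 0). Time to first red pellet recorded, 6-h cutoff. Dunnett-corrected one-way ANOVA.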

Consider `CN1CC[C@]23c4c5ccc(O)c4O[C@H]2[C@@H](O)C=C[C@H]3[C@H]1C5` [MORPHINE], for which the Time is listed as 115 min in the assay with Mus musculus [1], 124 min with Mus musculus [2] and 105 min with Mus musculus [3].
